Measured values as given in ChEMBL document CHEMBL4270570 (Eur J Med Chem, 2018).

How the values were obtained:
Gag-Pol polyprotein = Gag-Pol polyprotein (Human immunodeficiency virus type 1 group M subtype B (isolate HXB2)(HIV-1), UniProt P04585); test: Inhibition of HIV1 reverse transcriptase polymerase activity using 18 nucleotide DNA primer and 100 nucleotide DNA template after 30 mins; set-up: species or system Human immunodeficiency virus 1
Method in brief: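 Full-length RT at 20 nM with 40 nM template/primer (18-nt DNA primer on 100-nt DNA template) and 10 µM dNTPs in 50 mM Tris pH 7.8, 50 mM NaCl. Started with 6 mM MgCl2, with 1% DMSO and increasing compound concentrations. Primer extension ran 30 min at 37 °C and was stopped with 100 mM EDTA.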

[1] = Effective permeability of the compound at 10 uM after 5 hrs by PAMPA; format: ADME
Method in brief: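 Lipid-precoated PAMPA plates thawed 30 min at room temperature. Compounds diluted from 10 mM DMSO stock into DPBS to 10 µM final and placed in donor wells, with DPBS in acceptor wells. Incubated 5 h at 25 °C without agitation. Donor and acceptor concentrations measured by LC-MS/MS. Pe calculated from acceptor and equilibrium concentrations, filter area 0.3 cm² and well volumes.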

[2] = biological target: Human immunodeficiency virus type 1 reverse transcriptase (Human immunodeficiency virus 1, UniProt Q72547); test: Inhibition of HIV1 reverse transcriptase RNaseH activity using 3'-fluorescein/5'-Dabcyl labeled HTS-1 substrate
[3] = Cytotoxicity against human P4R5 MAGI cells; format: cell-based
Method in brief: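 P4R5 cells express CD4, CXCR4, CCR5 and an HIV LTR-driven β-galactosidase reporter. They were seeded at 4×10^3 cells per well in DMEM/10% FBS with puromycin (1 µg/mL).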

[4] = system: Human immunodeficiency virus 1; test: Antiviral activity against HIV1 infected in CD4/CXCR4/CCR5 expressing human P4R5 MAGI cells preincubated with cells for 24 hrs followed by viral infection measured after 48 hrs by beta-galactosidase reporter gene assay; format: functional, organism-based
[5] = biological target: Human immunodeficiency virus type 1 integrase (Human immunodeficiency virus 1, UniProt Q7ZJM1); test: Inhibition of HIV integrase strand transfer activity using 5'-biotin/3'-Cy5-labeled DNA substrate preincubated for 5 mins followed by substrate addition measured after 30 mins by HTS assay
Human immunodeficiency virus type 1 integrase, sequence (Q7ZJM1 whole entry): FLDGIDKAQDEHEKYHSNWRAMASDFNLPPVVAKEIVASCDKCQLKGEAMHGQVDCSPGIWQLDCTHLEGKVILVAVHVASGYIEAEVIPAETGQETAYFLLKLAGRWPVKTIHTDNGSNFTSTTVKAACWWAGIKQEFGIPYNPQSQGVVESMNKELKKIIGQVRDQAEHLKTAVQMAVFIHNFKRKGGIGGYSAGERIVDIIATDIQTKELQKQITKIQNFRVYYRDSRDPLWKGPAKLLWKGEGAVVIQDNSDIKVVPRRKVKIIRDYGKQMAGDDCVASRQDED

Row | Compound | IC50 (Gag-Pol polyprotein) [µM] | Peff [1] [×10⁻⁶ cm/s] | IC50 [2] [µM] | CC50 [3] [µM] | EC50 [4] [µM] | IC50 [5] [µM]
1 | COc1ccc(-c2ccc(Sc3cc(=O)n(O)c(=O)[nH]3)cc2)cc1OC | 10 | 0.9 | 0.004 | > 100 | > 20 | 0.33
2 | COc1ccc(Sc2cc(=O)n(O)c(=O)[nH]2)cc1 | > 10 |  | 0.012 | > 100 | > 20 | 3.6
3 | O=c1cc(Sc2ccccc2C(F)(F)F)[nH]c(=O)n1O | > 10 |  | 0.012 | > 100 | 6.6 | 0.88
4 | O=c1cc(Sc2ccccc2Br)[nH]c(=O)n1O | > 10 |  | 0.008 | > 100 | 6.5 | 1.1
5 | COc1cccc(-c2ccc(Sc3cc(=O)n(O)c(=O)[nH]3)cc2)c1 | 10 |  | 0.005 | > 100 | 7.7 | > 1
6 | O=c1cc(Sc2cccc(-c3ccc(Cl)cc3)c2)[nH]c(=O)n1O | 7.8 |  | 0.005 | > 100 | 10 | > 1
7 | COc1ccc(-c2ccc(Sc3cc(=O)n(O)c(=O)[nH]3)cc2)cc1F | 6.8 |  | 0.004 | > 100 | 8 | > 0.14
8 | O=c1cc(Sc2ccccc2F)[nH]c(=O)n1O | > 10 |  | 0.015 | > 100 | 4.7 | 0.77
9 | O=c1[nH]c(Sc2ccc(Br)cc2)c(I)c(=O)n1O | 0.46 |  | 0.12 |  |  | 
10 | O=c1cc(Sc2ccc(-c3ccc(F)cc3)cc2)[nH]c(=O)n1O | > 10 |  | 0.006 | > 100 | 12 | > 1
11 | O=c1cc(Sc2cccc(F)c2)[nH]c(=O)n1O | > 10 |  | 0.014 | > 100 | 9.1 | 0.49
12 | O=c1cc(Sc2ccc([N+](=O)[O-])cc2)[nH]c(=O)n1O | > 10 | 0.032 | 0.012 | > 100 | > 20 | 3.4
13 | O=c1cc(Sc2ccc(C(F)(F)F)cc2)[nH]c(=O)n1O | > 10 |  | 0.031 | > 100 | > 20 | > 10
14 | COc1cccc(-c2ccc(Nc3cc(=O)n(O)c(=O)[nH]3)cc2)c1 |  |  |  | > 25 | > 25 | 
15 | O=c1cc(Sc2ccc(Br)cc2)[nH]c(=O)n1O | 7 |  | 0.01 |  |  | 
16 | O=c1cc(Sc2cccc(-c3cccc(C(F)(F)F)c3)c2)[nH]c(=O)n1O | 7.7 |  | 0.007 | > 100 | 8.3 | > 1
17 | O=c1cc(Sc2ccc(F)cc2)[nH]c(=O)n1O | > 10 |  | 0.037 | > 100 | > 20 | 6.8
18 | O=c1cc(Sc2ccccc2-c2ccc(F)cc2)[nH]c(=O)n1O | > 10 |  | 0.012 | > 100 | 11 | > 100
19 | O=c1cc(Sc2ccccc2)[nH]c(=O)n1O | > 10 |  | 0.016 | > 100 | 11 | 1.1
20 | O=c1cc(Sc2ccc(-c3ccc(Cl)cc3)cc2)[nH]c(=O)n1O | > 10 |  | 0.007 | > 100 | 16 | > 1
21 | Cc1ccc(-c2ccc(Sc3cc(=O)n(O)c(=O)[nH]3)cc2)cc1 | 7 |  | 0.006 | > 100 | 7.5 | > 1
22 | CCc1ccc(Sc2cc(=O)n(O)c(=O)[nH]2)cc1 | > 10 |  | 0.01 | > 100 | 11 | 1.3
23 | COc1cccc(Sc2cc(=O)n(O)c(=O)[nH]2)c1 | > 10 |  | 0.013 | > 100 | 16 | 2.7

Row | Compound | IC50 (Gag-Pol polyprotein) [µM] | Peff [1] [×10⁻⁶ cm/s] | IC50 [2] [µM] | CC50 [3] [µM] | EC50 [4] [µM] | IC50 [5] [µM]
24 | O=c1cc(Sc2cccc(-c3cccc(F)c3)c2)[nH]c(=O)n1O | 9.6 |  | 0.006 | > 100 | 6.5 | 0.24
25 | COc1ccc(-c2ccc(Sc3cc(=O)n(O)c(=O)[nH]3)cc2)cc1 | 10 |  | 0.006 | > 100 | 10 | > 100
26 | O=c1cc(Sc2ccc(-c3cccc(C(F)(F)F)c3)cc2)[nH]c(=O)n1O | > 10 |  | 0.008 | > 100 | > 20 | > 100
27 | Cc1cc(-c2ccc(Sc3cc(=O)n(O)c(=O)[nH]3)cc2)ccc1F | > 10 |  | 0.005 | > 100 | 18 | > 10
28 | COc1ccccc1Sc1cc(=O)n(O)c(=O)[nH]1 | > 10 |  | 0.017 | > 100 | 9 | 8.4
29 | O=c1cc(Sc2ccc(O)cc2)[nH]c(=O)n1O | > 10 |  | 0.011 | > 100 | > 20 | 1.6
30 | O=c1cc(Sc2cccc(Br)c2)[nH]c(=O)n1O | > 10 |  | 0.011 | > 100 | 8.2 | 1.2
31 | O=c1cc(Sc2cccc(-c3ccc(F)c(Cl)c3)c2)[nH]c(=O)n1O | 5.6 |  | 0.005 | > 100 | 11 | > 1
32 | CCc1ccccc1Sc1cc(=O)n(O)c(=O)[nH]1 | > 10 |  | 0.01 | > 100 | 6.2 | 0.75
33 | O=c1cc(Sc2ccc(Cl)cc2)[nH]c(=O)n1O | > 10 | 0.35 | 0.012 | > 100 | > 20 | 0.64
34 | O=c1[nH]c(Sc2ccc(Br)cc2)c(Br)c(=O)n1O | 5 |  | 0.07 |  |  | 
35 | O=c1cc(Sc2ccc(-c3cccc(F)c3)cc2)[nH]c(=O)n1O | 10 |  | 0.005 | > 100 | 7.2 | > 1
36 | O=c1cc(Sc2cccc(-c3ccc(C(F)(F)F)cc3)c2)[nH]c(=O)n1O | 10 |  | 0.007 | > 100 | 11 | > 0.14
37 | O=c1cc(Sc2ccc(-c3ccccc3)cc2)[nH]c(=O)n1O | 3.2 |  | 0.09 |  |  | 
38 | O=c1cc(Sc2cccc(C(F)(F)F)c2)[nH]c(=O)n1O | > 10 |  | 0.013 | > 100 | 6.2 | 0.88
39 | O=c1cc(Sc2cccc(Cl)c2)[nH]c(=O)n1O | > 10 |  | 0.011 | > 100 | 6.3 | 0.59
40 | Cc1ccc(Sc2cc(=O)n(O)c(=O)[nH]2)cc1 | > 10 | 0.92 | 0.033 | > 100 | > 20 | 2.8
41 | O=c1cc(Sc2ccccc2-c2ccc(C(F)(F)F)cc2)[nH]c(=O)n1O | > 10 |  | 0.013 | > 100 | 7 | > 100
42 | O=c1cc(Sc2ccc(-c3ccc(O)cc3)cc2)[nH]c(=O)n1O | > 10 | 0.039 | 0.004 | > 100 | > 20 | 0.17
43 | O=c1cc(Sc2cccc(-c3ccc(F)cc3)c2)[nH]c(=O)n1O | 9.9 |  | 0.005 | > 100 | 5 | > 0.14
44 | COc1cc(OC)cc(-c2ccc(Sc3cc(=O)n(O)c(=O)[nH]3)cc2)c1 | > 10 |  | 0.006 | > 100 | 17 | > 100
45 | O=c1cc(Sc2ccc(-c3ccc(C(F)(F)F)cc3)cc2)[nH]c(=O)n1O | 8.4 |  | 0.039 | > 100 | 12 | > 1
46 | O=c1cc(Sc2cccc3ccccc23)[nH]c(=O)n1O | 10 |  | 0.007 | > 100 | 6.3 | 0.79
